Values after ≈ are worked out from the molar mass of the structure shown.
How the values were obtained:
P388 = test: Cytotoxicity against mouse P388; assay type: functional
Summary of the method: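 Murine P-388 leukemia cells were a gift from an academic laboratory; cytotoxicity reported as ED50 in µg/mL.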

HT-29 = test: Cytotoxicity against human HT-29; assay type: functional
Summary of the method: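 HT-29 human colon cells obtained from the American Type Culture Collection; cytotoxicity reported as ED50 in µg/mL.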

[1] = read-out: ED50 (the source's name)

SMILES | EC50 (P388; [1]) | Activity (HT-29) | Activity (P388) | EC50 (HT-29; [1])
C=C1CC[C@@H]2CCC3=C([C@@H](C/C(C)=C/[C@@H](O)C1)OC3=O)C2(C)C [CESPITULARIN O] | 3.4 mg/L (≈ 10.7 µM) | Not toxic |  | 
C=C1CC[C@@H]2O[C@@]2(C)CC[C@@H]2/C(=C/C=C/C(C)C)C(=O)OC[C@@H]12 |  | Not toxic | Not toxic | 
C=C1CC[C@@H]2CC[C@H](OC(=O)C/C(C)=C/[C@@H](O)C1)C(=O)C2(C)C |  | Not toxic | Not toxic | 
CC(C)[C@@H](C)[C@@]1(C)C[C@@H]1[C@@H](C)[C@H]1CC[C@@H]([C@@H]2C[C@H]3O[C@]34C[C@@H](O)CC[C@]4(C)C2=O)[C@]1(C)CCO |  | Not toxic | Not toxic | 
C=C1CC[C@@H]2CCC3=C(C2(C)C)[C@@](OC)(C/C(C)=C/[C@@H](O)C1)OC3=O |  | Not toxic | Not toxic | 
C=C1CC[C@@H]2CCC3=C(C(=O)[C@H]([C@H]3O)[C@@]3(C)O[C@@H]3[C@@H](O)C1)C2(C)C |  | Not toxic | Not toxic | 
CC(C)CCC[C@@H](C)[C@H]1CC[C@@H]([C@@H]2C[C@H]3O[C@]34C[C@@H](O)CC[C@]4(C)C2=O)[C@]1(C)CCO |  |  | Not toxic | 1 mg/L (≈ 2.3 µM)
C=C1CC[C@@H]2CC[C@H](O)[C@@](O)(C(=O)C/C(C)=C/[C@@H](O)C1)C2(C)C |  | Not toxic | Not toxic | 
C=C1CC[C@@H]2CCC3=C(C(=O)[C@H](C3=O)/C(C)=C/[C@@H](O)C1)C2(C)C |  | Not toxic | Not toxic | 
C=C1CC[C@@H]2CCC3=C(C(=O)[C@H](C3=O)/C(C)=C/[C@@H](OC(C)=O)C1)C2(C)C |  | Not toxic | Not toxic | 
C=C1CC[C@@H]2CCC3=C(C(=O)[C@@H](/C(C)=C/[C@@H](OC(C)=O)C1)[C@H]3O)C2(C)C |  | Not toxic | Not toxic | 
C=C1CC[C@@H]2CC[C@@H](O)[C@@](O)(C(=O)C/C(C)=C/[C@@H](O)C1)C2(C)C |  | Not toxic | Not toxic | 
